Source: PMC9380726 (ACS Pharmacology & Translational Science, 2022)
Like-named read-outs stand apart in the source and are kept apart here.

Key:
[1] = PET imaging of 89Zr tracer, 17 MBq/kg; type: in vivo, rat
Method in brief: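 Sprague–Dawley rats (200–300 g) received the 89Zr tracer (formulated at 5 MBq/nmol) i.v. or s.c. at 17 MBq/kg (3 nmol/kg). They were PET-imaged under 2–3% isoflurane/O2 at 4, 8, 24, 72 and 168 h, with a 350–650 keV window. Scans ran 15 min (4, 8 h), 20 min (24 h), 30 min (72 h) and 60 min (168 h), followed by a 323 s Co-57 transmission scan for attenuation correction. Images were decay-corrected to injection and reported as %ID/g.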

[2] = type: in vivo; settings: rat, plasma, iv, 20 nmol/kg
Method in brief: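 Sprague–Dawley rats (200–300 g) were dosed at 20 nmol/kg i.v. or s.c. Blood (200 µL) was drawn at 2, 6, 10, 24, 30 and 48 h, processed to plasma, extracted and analysed by UPLC-MS. Quantification used a calibration curve from spiked plasma, and parameters came from non-compartmental analysis. Groups were n = 4 for s.c., and n = 3 or 1 for i.v.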

[3] = in rats; cited from earlier work
[4] = after i.v. administration; cited from earlier work

Molecule: CC[C@H](C)[C@H](NC(=O)[C@H](Cc1ccccc1)NC(=O)[C@H](CCC(=O)O)NC(=O)[C@H](CCCNC(=N)N)NC(=O)[C@H](C)NC(=O)[C@H](C)NC(=O)[C@H](CCC(N)=O)NC(=O)[C@H](CCC(=O)O)NC(=O)[C@H](CCC(=O)O)NC(=O)[C@H](CC(C)C)NC(=O)[C@H](Cc1ccc(O)cc1)NC(=O)[C@H](CO)NC(=O)[C@H](CO)NC(=O)[C@@H](NC(=O)[C@H](CC(=O)O)NC(=O)[C@H](CO)NC(=O)[C@@H](NC(=O)[C@H](Cc1ccccc1)NC(=O)[C@@H](NC(=O)CNC(=O)[C@H](CCC(=O)O)NC(=O)[C@H](C)NC(=O)CCc1c[nH]cn1)[C@@H](C)O)[C@@H](C)O)C(C)C)C(=O)N[C@@H](C)C(=O)N[C@@H](Cc1c[nH]c2ccccc12)C(=O)N[C@@H](CC(C)C)C(=O)N[C@H](C(=O)N[C@@H](CCCNC(=N)N)C(=O)NCC(=O)N[C@@H](CCCNC(=N)N)C(=O)N[C@@H](CCCCNC(=O)COCCOCCNC(=O)COCCOCCNC(=O)CC[C@H](NC(=O)CCCCCCCCCCCCCCCCC(=O)O)C(=O)O)C(=O)NCC(=O)NCC(=O)N[C@@H](CO)C(=O)N[C@@H](CCCCNc1c(NCCCCCN(O)C(=O)CCC(=O)NCCCCCN(O)C(=O)CCC(=O)NCCCCCN(O)C(C)=O)c(=O)c1=O)C(=O)O)C(C)C [[89Zr]2, metal not drawn]
- initial dose trapped in the subcutis ([1]; PET, s.c., after 168 h): 10%
- tissue uptake at 168 h ([1]; rat, kidney, iv, 3 nmol/kg, total radioactivity): ~7 %ID/g

Molecule: CC[C@H](C)[C@H](NC(=O)[C@H](Cc1ccccc1)NC(=O)[C@H](CCC(=O)O)NC(=O)[C@H](CCCNC(=N)N)NC(=O)[C@H](C)NC(=O)[C@H](C)NC(=O)[C@H](CCC(N)=O)NC(=O)[C@H](CCC(=O)O)NC(=O)[C@H](CCC(=O)O)NC(=O)[C@H](CC(C)C)NC(=O)[C@H](Cc1ccc(O)cc1)NC(=O)[C@H](CO)NC(=O)[C@H](CO)NC(=O)[C@@H](NC(=O)[C@H](CC(=O)O)NC(=O)[C@H](CO)NC(=O)[C@@H](NC(=O)[C@H](Cc1ccccc1)NC(=O)[C@@H](NC(=O)CNC(=O)[C@H](CCC(=O)O)NC(=O)[C@H](C)NC(=O)CCc1c[nH]cn1)[C@@H](C)O)[C@@H](C)O)C(C)C)C(=O)N[C@@H](C)C(=O)N[C@@H](Cc1c[nH]c2ccccc12)C(=O)N[C@@H](CC(C)C)C(=O)N[C@H](C(=O)N[C@@H](CCCNC(=N)N)C(=O)NCC(=O)N[C@@H](CCCNC(=N)N)C(=O)N[C@@H](CCCCNC(=O)COCCOCCNC(=O)COCCOCCNC(=O)CC[C@H](NC(=O)CCCCCCCCCCCCCCCCC(=O)O)C(=O)O)C(=O)NCC(=O)NCC(=O)N[C@@H](CO)C(=O)N[C@@H](CCCCNc1c(NCCCCCN(O)C(=O)CCC(=O)NCCCCCN(O)C(=O)CCC(=O)NCCCCCN(O)C(C)=O)c(=O)c1=O)C(=O)O)C(C)C [compound 2]
- half-life [2]: 8.4 h

Molecule: semaglutide
- plasma metabolite exposures [3]: 1–7%
- half-life [4]: 7 to 12 h
